Test results taken from ChEMBL document CHEMBL4513216, “Probing the Open Global Health Chemical Diversity Library for Multistage-Active Starting Points for Next-Generation Antimalarials” (ACS Infect Dis, 2020).

Experiment: Toxicity liver stage against HepG2, at 10uM
Assay type: cell-based
Set-up: test concentration 10 uM, cell line HepG2-A16-CD81EGFP
Settings: human, HepG2-A16-CD81EGFP cells; read-out: INHIBITION
Summary of the method: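 Uninfected HepG2-A16-CD81EGFP cells, 3 × 10^3 per well, 1536-well, plated on prespotted compound at 10 μM final, parasite-free screening media added to match infected plates; puromycin 10 μM positive, DMSO 0.5% negative; run in parallel with 48 h PbLuc assay at 37 °C, 5% CO2; viability by CellTiter-Glo luminescence, normalized to controls.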

CC(C)c1nn(CC(=O)N2CCCC2)c(=O)c2c1cnn2C(C)(C)C
cytotoxicity at 10 µM: 1.12%

Cn1cccc1C(O)CNC(=O)c1ccc2nsnc2c1 (configuration not stated)
cytotoxicity at 10 µM: 4.4%

O=S(=O)(NCC1CCN(c2cnccn2)CC1)c1ccc(F)c(Cl)c1
cytotoxicity at 10 µM: 11.6%

CCN(CC)[C@@H]1CN(S(=O)(=O)c2cn(C)cn2)[C@@H]2CCCO[C@H]12
cytotoxicity at 10 µM: -147%

O=C(NC1CC1)N1CCc2ccc(=O)n(CC3CC3)c2CC1
cytotoxicity at 10 µM: -4.63%

CC(C)N1CCc2onc(Cn3cccn3)c2C1
cytotoxicity at 10 µM: 5.44%

Cc1noc(C2CCC3(CCN(C(=O)c4sccc4C)CC3)O2)n1 (configuration not stated)
cytotoxicity at 10 µM: 8.94%

CCOC[C@H]1CC[C@H]2[C@H](CCN2C(=O)c2cnccn2)O1
cytotoxicity at 10 µM: 2.22%

O=C1NC(c2ccccc2)=N[C@@]12CC[C@@H]1CN(Cc3nccs3)C[C@@H]12
cytotoxicity at 10 µM: 6.37%

Cn1cccc1C(=O)N1CC[C@H]2[C@H](CO[C@H]2CNS(C)(=O)=O)C1
cytotoxicity at 10 µM: -2.94%

Cc1occc1C(=O)N1CCCC2(CCN(c3ccccc3)C2=O)C1 (configuration not stated)
cytotoxicity at 10 µM: -5.5%

Cc1nc(C)c2c(n1)CCN(Cc1ccco1)CC2
cytotoxicity at 10 µM: -0.141%

CCS(=O)(=O)N1CCc2onc(CNc3ncccn3)c2C1
cytotoxicity at 10 µM: -0.748%

N#Cc1cc(C#N)c(SCC(=O)NCc2ccc(F)cc2)nc1N
cytotoxicity at 10 µM: 0.0723%

CC(C)Cc1noc(C2CCCN(C(=O)CCc3cnn(C)c3)C2)n1 (configuration not stated)
cytotoxicity at 10 µM: 0.297%

COCCNc1nnc(-c2cnc(C)cn2)s1
cytotoxicity at 10 µM: 4.22%

COc1ccccc1C1Cn2ccnc2CN1Cc1c[nH]nc1C (configuration not stated)
cytotoxicity at 10 µM: -3.85%

CN(C)c1cccc(C2CCCN2S(=O)(=O)c2cn(C)cn2)n1 (configuration not stated)
cytotoxicity at 10 µM: -28.7%

CC(=O)N1CCn2c(nnc2C2CCCCN2C(C)=O)C1 (configuration not stated)
cytotoxicity at 10 µM: -28.1%

Cc1ccc2nc(C(=O)N3CCCC[C@]4(C)NC(=O)CCC[C@H]34)cn2c1
cytotoxicity at 10 µM: -9.99%

CC(=O)Nc1cc(C(C)(C)C)sc1C#N
cytotoxicity at 10 µM: 10.3%

Cc1ccnc(NC(=O)c2cc(C)oc2C)c1
cytotoxicity at 10 µM: -4.57%

CC(C(=O)N1CCOCC1)S(=O)(=O)Cc1noc(C(C)(C)C)n1 (configuration not stated)
cytotoxicity at 10 µM: -14.2%

c1ccc(-c2nnc3n2CCN(c2nc(C4CC4)ns2)C3)cc1
cytotoxicity at 10 µM: 0.38%

OC(CNCCc1nnc2ccccn12)c1ccc(F)c(F)c1 (configuration not stated)
cytotoxicity at 10 µM: 2.52%

CN(C)c1ccc(NC(=O)c2cccc(N(C)C)c2)nc1
cytotoxicity at 10 µM: 23.3%

NC(=O)c1cnn2c1NCC(CNCC1(c3ccccc3)CCC1)C2 (configuration not stated)
cytotoxicity at 10 µM: -7.73%

Cc1ccc(C)c(C(=O)NC2CCC(N3C(=O)CCC3=O)CC2)c1 (configuration not stated)
cytotoxicity at 10 µM: 3.38%

Cc1nn(C(C)(C)C)c(=O)n1CC(=O)NCC(F)(F)F
cytotoxicity at 10 µM: -1.32%

COc1ncccc1CNC(=O)c1csc(Br)c1
cytotoxicity at 10 µM: -8.03%

CNS(=O)(=O)Cc1cccc(CNc2ccc(C#N)cn2)c1
cytotoxicity at 10 µM: -11.2%

COCc1ccccc1C(=O)N1CCC(CNC(=O)OC(C)(C)C)C1 (configuration not stated)
cytotoxicity at 10 µM: 10.1%

O=C(CN1CCOC(c2ccccc2C(F)(F)F)C1)NC1CC1 (configuration not stated)
cytotoxicity at 10 µM: 3.02%

CCC(C)(NCC(=O)NC(=O)NC)c1nc(C)cs1 (configuration not stated)
cytotoxicity at 10 µM: -4.36%

O=C(NCCNS(=O)(=O)c1ccc2c(c1)CCC2)c1ccccc1
cytotoxicity at 10 µM: 9.36%

Cn1ccnc1CNc1c(F)cccc1-n1cccn1
cytotoxicity at 10 µM: -5.2%

CCc1nnc2n1CCN(Cc1csc(-c3ncccn3)n1)C2
cytotoxicity at 10 µM: -2.33%

Cc1ccc(C)c(CC(=O)Nc2cnccc2SCCCO)c1
cytotoxicity at 10 µM: 21.2%

CCOc1cccc(NC(=O)c2cscn2)n1
cytotoxicity at 10 µM: -3.59%

COC(=O)c1cnc(C(=O)N(c2ccc(OC)c(F)c2)C(C)C)cn1
cytotoxicity at 10 µM: -1.23%

CCCS(=O)(=O)CCN1CCOC(c2ccsc2)C1 (configuration not stated)
cytotoxicity at 10 µM: -2.69%

CCN(C(=O)c1ccccc1I)C1CC(=O)NC1=O (configuration not stated)
cytotoxicity at 10 µM: -3.86%

CCSc1ccc(NC(=O)NC(C)c2ccncc2)cn1 (configuration not stated)
cytotoxicity at 10 µM: -5.14%

NC(=O)CCSCc1cc(Br)cc2cccnc12
cytotoxicity at 10 µM: -7.68%

COC(=O)c1cccc(CNC(=O)c2cc(C(C)C)n(C)n2)c1
cytotoxicity at 10 µM: -3.26%

CSc1sc(NC(=O)C2CCCN(C(N)=O)C2)nc1C (configuration not stated)
cytotoxicity at 10 µM: 6.08%

CN(Cc1nc(N)nc(N(C)C)n1)Cc1cccc2ccccc12
cytotoxicity at 10 µM: 0.554%

CC(=O)NC(C(=O)N(C)Cc1nnc2n1CCC2)C(C)C (configuration not stated)
cytotoxicity at 10 µM: -7.85%

Cn1cc(C2CCCN2c2ncnc3[nH]ccc23)cn1 (configuration not stated)
cytotoxicity at 10 µM: -9.59%

OC(CNc1ccc(Cl)cn1)CN1CCOCC1 (configuration not stated)
cytotoxicity at 10 µM: 4.15%

Cc1noc(C)c1CN(C)C(=O)NC(C)c1cccs1 (configuration not stated)
cytotoxicity at 10 µM: 1.41%

CC(C)N(C(=O)CCc1ccco1)C1CCOCC1
cytotoxicity at 10 µM: -5.63%

Cc1ncc(CNC(=O)NC2CCN(C3CCCC3)CC2)s1
cytotoxicity at 10 µM: -9.01%

CC(C(N)=O)N(C)CCCc1cc(-c2ccc(F)cc2)n(C)n1 (configuration not stated)
cytotoxicity at 10 µM: -4.87%

Cc1ccc(Sc2nccn(C)c2=O)cc1
cytotoxicity at 10 µM: 4.8%

N#CC(Sc1nnnn1C1CCOCC1)C1CCCCC1 (configuration not stated)
cytotoxicity at 10 µM: 21.7%

O=C(NCCOc1ccc(F)c(F)c1)NCc1cccc(CO)c1
cytotoxicity at 10 µM: -8.86%

CC(=O)Nc1cccc(OCCNC(=O)N(C)Cc2ccco2)c1
cytotoxicity at 10 µM: -9.29%

CC(=O)c1ccccc1NC(=O)CCN1CCSCC1
cytotoxicity at 10 µM: -7.88%

Cc1nnc(SCCNC(=O)CC2CCc3ccccc32)s1 (configuration not stated)
cytotoxicity at 10 µM: -3.13%

COC(=O)N1CCC(Oc2ccc(C(=O)NCCN(C)C)cc2Cl)CC1
cytotoxicity at 10 µM: -6.34%

CCOc1cccc(C(=O)N2CCC3(CC2)[C@H](O)C[C@@H]3OC)c1
cytotoxicity at 10 µM: 2.01%

Cc1n[nH]c(C)c1CCc1n[nH]c(=O)n1Cc1cccs1
cytotoxicity at 10 µM: -146%

Cc1cc2cccc(C(=O)N3CC[C@](C)(O)[C@H](C)C3)c2o1
cytotoxicity at 10 µM: 4%

CC(C)OC(C)c1nnc(SCC(=O)O)n1-c1ccc(F)cc1F (configuration not stated)
cytotoxicity at 10 µM: -11.6%

Cc1ccc2cc(C3(O)CCN(C(=O)[C@@H]4CCCCN4)CC3)ccc2n1
cytotoxicity at 10 µM: -0.456%

COCc1noc(CCNc2ncnc3c2CCNCC3)n1
cytotoxicity at 10 µM: -5.59%

CCOC(=O)N1CCC2(CCCN(C3CCOCC3)C2=O)C1 (configuration not stated)
cytotoxicity at 10 µM: -133%

CC(=O)N1CCC(C(=O)NC2CC(C)(C)Oc3cc(C)ccc32)CC1 (configuration not stated)
cytotoxicity at 10 µM: -5.41%

c1ccc(Cc2nc(C3CC3)nn2-c2ccc3c(c2)OCCO3)nc1
cytotoxicity at 10 µM: 2.6%

O=C(c1ccco1)N1CCc2c(nc(-c3ccncc3)[nH]c2=O)C1
cytotoxicity at 10 µM: 10.4%

Cc1c(Cl)c(C(=O)N2CC(c3cccnc3)C2)nn1C
cytotoxicity at 10 µM: -5.23%

Cc1nn(-c2ccccc2)c(C)c1-c1ccnc(N2CCCOCC2)n1
cytotoxicity at 10 µM: -11.3%

O=C(O)[C@@H]1CN(C(=O)c2ccc3[nH]nnc3c2)C[C@H]1c1ccccc1
cytotoxicity at 10 µM: -130%

Cc1ccc(C)c2c(C)c(C(=O)NCCCn3cnnc3)[nH]c12
cytotoxicity at 10 µM: 6.28%

O[C@H]1[C@H](n2cc(CN3CCCC3)nn2)c2ccccc2C12CCNCC2
cytotoxicity at 10 µM: -3.76%

COCc1cc(NCCc2ccc(F)cc2)n2nccc2n1
cytotoxicity at 10 µM: -12.6%

CC(C(=O)N1CCCC1)N1CCC(c2nccn2Cc2cscn2)CC1 (configuration not stated)
cytotoxicity at 10 µM: 2.79%

Cc1nccn1CCC1CCCCN1Cc1ccncc1 (configuration not stated)
cytotoxicity at 10 µM: 35.2%

Cc1cc(I)c2c(c1)C(=O)C(CN1CCCC1)(CN1CCCC1)CO2
cytotoxicity at 10 µM: -6.86%

Cc1ccc(O)c(C(=O)N2CCOCC2c2c(C)nn(C)c2C)c1 (configuration not stated)
cytotoxicity at 10 µM: -8.53%

CC(NC(=O)NCc1ccoc1)c1ccc2c(c1)CC(=O)N2 (configuration not stated)
cytotoxicity at 10 µM: -1.82%

O=C(CN1CCOC(CNc2cccnn2)C1)N1CCCCC1 (configuration not stated)
cytotoxicity at 10 µM: 5.18%

Cc1csc(N2CCCN(C(=O)Cn3cncn3)CC2)n1
cytotoxicity at 10 µM: -3.27%

Cc1ccccc1C1(C(=O)NCCN(C(C)C)C(C)C)CCOCC1
cytotoxicity at 10 µM: -6.51%

COC1CCN(C(=O)Cc2csc(-c3ccccc3)n2)CC1
cytotoxicity at 10 µM: -6.75%

CCOCC(O)CN1CCN(C(=O)Cc2cccc(C)c2)CC1 (configuration not stated)
cytotoxicity at 10 µM: -7.1%

O=C(CN1CCCC1Cn1cccn1)NCCC1=CCCCC1 (configuration not stated)
cytotoxicity at 10 µM: -2.78%

c1ccc(OCCNC2CCCN(Cc3noc(C4CC4)n3)C2)cc1 (configuration not stated)
cytotoxicity at 10 µM: -13.6%

CS(=O)(=O)c1cccc(C(N)c2ccc(Cl)cc2)c1 (configuration not stated)
cytotoxicity at 10 µM: -16.1%

CCc1ncc(C(=O)N2CCC(Nc3ccc(C)nn3)CC2)s1
cytotoxicity at 10 µM: -7.94%

OC(COCc1ccco1)CN1CCc2c(ncn2C2CC2)C1 (configuration not stated)
cytotoxicity at 10 µM: -0.885%

Cc1nn(C)c(N(C)C)c1CNCc1ccnc(N2CCCCC2)c1
cytotoxicity at 10 µM: -9.32%

COc1ccc(Cl)cc1CC(=O)N1CCN(CC(C)(C)O)CC1
cytotoxicity at 10 µM: -4.21%

CC(C)CCCNC(=O)Nc1ccc(Cl)c(C(N)=O)c1
cytotoxicity at 10 µM: -0.252%

CCn1ccnc1CN1CCCC1Cn1cc(C)cn1 (configuration not stated)
cytotoxicity at 10 µM: -14.3%

CC(C)c1nc2c(n1C)CCN(CC(=O)Nc1cccnc1)C2
cytotoxicity at 10 µM: -9.52%

O=C(NCC(c1ccc(F)cc1)N1CCOCC1)Nc1cn[nH]c1 (configuration not stated)
cytotoxicity at 10 µM: -15%

COc1cccc(-c2nc(CNC(C)Cn3cccn3)cs2)c1 (configuration not stated)
cytotoxicity at 10 µM: -6.31%

Cc1cccc(-c2noc(CN3CCc4nn(C)c(=O)cc4C3)n2)c1
cytotoxicity at 10 µM: 5.15%

CN1CCCC(c2cncc(C(=O)NCc3ccccc3Cl)n2)C1 (configuration not stated)
cytotoxicity at 10 µM: -2.82%

CC(C)Nc1cccc(CC2CCN(C)C2)n1 (configuration not stated)
cytotoxicity at 10 µM: -27.6%

COCC1c2c(cnn2CC2CC2)CCN1Cc1ccc(C)o1 (configuration not stated)
cytotoxicity at 10 µM: -0.201%

CCO[C@H]1CCN(S(=O)(=O)c2cn(C)cn2)[C@H]1Cc1ccccc1
cytotoxicity at 10 µM: 7.95%

Fc1cnc(N2CCc3nnc(COc4ccccn4)n3CC2)nc1
cytotoxicity at 10 µM: 8.13%

CCS(=O)(=O)NC[C@]12COC[C@H]1CN(CCc1ccccc1)C2
cytotoxicity at 10 µM: 6.07%

CN(C)CCN1CCCC12CCN(C(=O)c1ccncc1)CC2
cytotoxicity at 10 µM: 6.29%

CCN(C)c1ncnc2c1CCN(C(=O)c1ccccn1)CC2
cytotoxicity at 10 µM: -2.23%

CCOCC1CN(S(=O)(=O)N(C)C)Cc2cnn(CC3CC3)c21 (configuration not stated)
cytotoxicity at 10 µM: 12%

O=C(NCC1CCOCC1)[C@@H]1CC[C@@H]2[C@@H](CCN2Cc2ccncc2)O1
cytotoxicity at 10 µM: 4.85%

CN1CCOCC2(CCCN(C(=O)c3cn(C)cn3)C2)C1 (configuration not stated)
cytotoxicity at 10 µM: 8.47%

COCCOC(=O)N1C[C@@H]2CC[C@H]1CN(C1Cc3ccccc3C1)C2
cytotoxicity at 10 µM: 1.06%
